What was measured:
Cytochrome P450 2E1 = Cytochrome P450 2E1 (Homo sapiens, UniProt P05181); assay: Drug level in human recombinant CYP2E1 expressed in insect cells coexpressing NADPH-P450 reductase measured per pmol of enzyme treated with 50 uM cinobufagin at 37 degC after 30 mins by UFLC-DAD-ESI-MS analysis; conditions: 0.5 h
Liver microsome [1] = assay: Drug level in beagle dog liver microsomes treated with 100 uM cinobufagin at 37 degC after 30 mins by UFLC-ESI-MS analysis in presence of NADPH-generating system; type: ADME, Canis lupus familiaris; conditions: 0.5 h
Summary of the method: (§1)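 Liver microsomes (0.3 mg protein/ml) incubated with 100 µM substrate at 37°C for 30 min, in 100 mM potassium phosphate pH 7.4 with NADPH-generating system (1 mM NADP+, 10 mM glucose 6-phosphate, 1 unit/ml G6PDH, 4 mM MgCl2). Acetonitrile ≤1% final. Stopped with ice-cold acetonitrile and centrifuged. Metabolites identified by UFLC-ESI-MS and quantified by UFLC-DAD at 294 nm against authentic standard curves.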

Cytochrome P450 2A6 = molecular target: T1, Cytochrome P450 2A6 (Homo sapiens, UniProt P11509); assay: Drug level in human recombinant CYP2A6 expressed in insect cells coexpressing NADPH-P450 reductase measured per pmol of enzyme treated with 50 uM cinobufagin at 37 degC after 30 mins by UFLC-DAD-ESI-MS analysis; conditions: 0.5 h
T1 sequence (P11509 whole entry): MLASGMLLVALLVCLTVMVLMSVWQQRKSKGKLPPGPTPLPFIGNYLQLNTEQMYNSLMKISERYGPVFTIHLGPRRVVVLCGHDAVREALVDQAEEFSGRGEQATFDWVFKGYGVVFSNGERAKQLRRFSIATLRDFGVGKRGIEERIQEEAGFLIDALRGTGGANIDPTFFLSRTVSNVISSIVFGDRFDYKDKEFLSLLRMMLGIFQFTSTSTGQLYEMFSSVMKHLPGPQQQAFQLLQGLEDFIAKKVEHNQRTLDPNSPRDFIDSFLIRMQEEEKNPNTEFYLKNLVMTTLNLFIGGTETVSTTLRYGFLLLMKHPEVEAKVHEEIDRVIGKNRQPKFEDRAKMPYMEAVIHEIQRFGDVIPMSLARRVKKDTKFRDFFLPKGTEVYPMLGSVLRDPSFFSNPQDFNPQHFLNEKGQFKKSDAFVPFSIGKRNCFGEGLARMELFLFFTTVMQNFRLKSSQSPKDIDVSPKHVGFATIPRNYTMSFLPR

[2] = Drug level in cynomolgus monkey liver microsomes treated with 100 uM cinobufagin at 37 degC after 30 mins by UFLC-ESI-MS analysis in presence of NADPH-generating system; type: ADME, Macaca fascicularis; conditions: 0.5 h
Summary of the method: as §1

Cytochrome P450 2B6 = molecular target: T2, Cytochrome P450 2B6 (Homo sapiens, UniProt P20813); assay: Drug level in human recombinant CYP2B6 expressed in insect cells coexpressing NADPH-P450 reductase measured per pmol of enzyme treated with 50 uM cinobufagin at 37 degC after 30 mins by UFLC-DAD-ESI-MS analysis; conditions: 0.5 h
T2 sequence (P20813 whole entry): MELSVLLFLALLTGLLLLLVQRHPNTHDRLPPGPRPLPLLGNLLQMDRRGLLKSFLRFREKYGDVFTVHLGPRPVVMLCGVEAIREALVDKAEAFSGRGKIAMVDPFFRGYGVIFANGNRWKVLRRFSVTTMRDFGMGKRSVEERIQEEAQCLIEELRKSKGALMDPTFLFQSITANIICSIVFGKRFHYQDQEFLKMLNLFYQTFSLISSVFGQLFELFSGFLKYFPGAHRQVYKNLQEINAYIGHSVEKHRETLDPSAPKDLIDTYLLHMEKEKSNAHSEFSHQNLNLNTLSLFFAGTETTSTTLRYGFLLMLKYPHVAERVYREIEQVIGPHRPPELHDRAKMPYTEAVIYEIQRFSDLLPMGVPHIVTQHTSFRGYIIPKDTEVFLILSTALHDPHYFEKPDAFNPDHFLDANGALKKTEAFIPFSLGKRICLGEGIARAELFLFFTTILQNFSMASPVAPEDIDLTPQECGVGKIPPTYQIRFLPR

Cytochrome P450 1A2 = molecular target: T3, Cytochrome P450 1A2 (Homo sapiens, UniProt P05177); assay: Drug level in human recombinant CYP1A2 expressed in insect cells coexpressing NADPH-P450 reductase measured per pmol of enzyme treated with 50 uM cinobufagin at 37 degC after 30 mins by UFLC-DAD-ESI-MS analysis; conditions: 0.5 h
T3 sequence (P05177 whole entry): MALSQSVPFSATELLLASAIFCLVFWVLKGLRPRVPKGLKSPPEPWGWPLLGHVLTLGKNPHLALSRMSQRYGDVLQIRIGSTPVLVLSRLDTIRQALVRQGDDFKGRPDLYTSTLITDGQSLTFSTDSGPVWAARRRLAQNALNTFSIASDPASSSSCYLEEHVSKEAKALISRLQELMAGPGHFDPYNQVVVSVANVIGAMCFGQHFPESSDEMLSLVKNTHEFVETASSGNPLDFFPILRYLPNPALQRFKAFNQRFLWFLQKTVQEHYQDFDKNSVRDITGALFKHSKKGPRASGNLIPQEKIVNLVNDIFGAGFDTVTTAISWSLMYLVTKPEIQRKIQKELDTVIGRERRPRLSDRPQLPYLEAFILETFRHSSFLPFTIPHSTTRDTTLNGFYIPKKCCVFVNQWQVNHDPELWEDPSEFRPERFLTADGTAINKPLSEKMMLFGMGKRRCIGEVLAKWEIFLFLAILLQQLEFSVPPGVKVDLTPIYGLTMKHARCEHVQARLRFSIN

Cytochrome P450 2D6 = Cytochrome P450 2D6 (Homo sapiens, UniProt P10635); assay: Drug level in human recombinant CYP2D6 expressed in insect cells coexpressing NADPH-P450 reductase measured per pmol of enzyme treated with 50 uM cinobufagin at 37 degC after 30 mins by UFLC-DAD-ESI-MS analysis; conditions: 0.5 h
Liver microsome [3] = assay: Drug level in human liver microsomes treated with 100 uM cinobufagin at 37 degC after 30 mins by UFLC-ESI-MS analysis in presence of NADPH-generating system; type: ADME; conditions: 0.5 h
Summary of the method: as §1

Cytochrome P450 2C19 = Cytochrome P450 2C19 (Homo sapiens, UniProt P33261); assay: Drug level in human recombinant CYP2C19 expressed in insect cells coexpressing NADPH-P450 reductase measured per pmol of enzyme treated with 100 uM cinobufagin at 37 degC after 30 mins by UFLC-DAD-ESI-MS analysis; type: ADME; conditions: 0.5 h
[4] = Cytotoxicity against human Bel7402 cells assessed as againsthibition of cell growth after 72 hrs; type: cell-based; conditions: Bel-7402, 72 h
Summary of the method: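 Bel-7402 hepatoma cells grown in RPMI 1640 with 10% FBS and 1% penicillin/streptomycin, trypsinised, seeded and exposed to serial dilutions for 72 h at 37°C.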

Cytochrome P450 3A4 = Cytochrome P450 3A4 (Homo sapiens, UniProt P08684); assay: Drug level in human recombinant CYP3A4 expressed in insect cells coexpressing NADPH-P450 reductase measured per pmol of enzyme treated with 50 uM cinobufagin at 37 degC after 30 mins by UFLC-DAD-ESI-MS analysis; conditions: 0.5 h
Chain of Cytochrome P450 3A4 (P08684 whole entry): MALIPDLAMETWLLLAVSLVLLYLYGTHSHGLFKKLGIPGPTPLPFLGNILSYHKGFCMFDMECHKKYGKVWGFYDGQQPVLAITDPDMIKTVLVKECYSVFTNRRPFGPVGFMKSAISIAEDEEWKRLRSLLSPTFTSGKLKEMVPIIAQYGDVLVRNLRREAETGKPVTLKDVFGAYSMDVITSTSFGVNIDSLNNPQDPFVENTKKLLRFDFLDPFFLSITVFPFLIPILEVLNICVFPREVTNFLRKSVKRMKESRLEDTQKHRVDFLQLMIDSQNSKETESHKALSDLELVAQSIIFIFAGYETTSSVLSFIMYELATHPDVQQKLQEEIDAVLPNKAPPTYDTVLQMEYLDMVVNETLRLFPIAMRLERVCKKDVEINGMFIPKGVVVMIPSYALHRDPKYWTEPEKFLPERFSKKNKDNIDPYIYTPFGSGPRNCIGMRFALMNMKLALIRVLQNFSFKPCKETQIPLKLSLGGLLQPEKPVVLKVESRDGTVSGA

Chain of Cytochrome P450 2D6 (P10635 whole entry): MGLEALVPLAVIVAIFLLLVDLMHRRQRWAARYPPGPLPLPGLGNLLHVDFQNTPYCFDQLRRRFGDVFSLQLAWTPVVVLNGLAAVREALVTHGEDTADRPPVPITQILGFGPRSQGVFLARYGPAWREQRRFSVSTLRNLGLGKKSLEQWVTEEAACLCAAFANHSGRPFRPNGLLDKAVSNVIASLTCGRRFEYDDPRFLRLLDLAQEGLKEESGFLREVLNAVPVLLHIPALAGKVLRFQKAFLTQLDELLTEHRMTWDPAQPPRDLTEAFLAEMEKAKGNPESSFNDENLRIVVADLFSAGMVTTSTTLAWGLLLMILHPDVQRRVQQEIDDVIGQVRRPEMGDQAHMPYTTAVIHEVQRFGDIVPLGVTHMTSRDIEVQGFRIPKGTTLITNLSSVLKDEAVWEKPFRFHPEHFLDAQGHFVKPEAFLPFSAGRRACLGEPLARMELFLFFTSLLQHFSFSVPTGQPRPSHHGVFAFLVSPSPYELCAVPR
Chain of Cytochrome P450 2C19 (P33261 whole entry): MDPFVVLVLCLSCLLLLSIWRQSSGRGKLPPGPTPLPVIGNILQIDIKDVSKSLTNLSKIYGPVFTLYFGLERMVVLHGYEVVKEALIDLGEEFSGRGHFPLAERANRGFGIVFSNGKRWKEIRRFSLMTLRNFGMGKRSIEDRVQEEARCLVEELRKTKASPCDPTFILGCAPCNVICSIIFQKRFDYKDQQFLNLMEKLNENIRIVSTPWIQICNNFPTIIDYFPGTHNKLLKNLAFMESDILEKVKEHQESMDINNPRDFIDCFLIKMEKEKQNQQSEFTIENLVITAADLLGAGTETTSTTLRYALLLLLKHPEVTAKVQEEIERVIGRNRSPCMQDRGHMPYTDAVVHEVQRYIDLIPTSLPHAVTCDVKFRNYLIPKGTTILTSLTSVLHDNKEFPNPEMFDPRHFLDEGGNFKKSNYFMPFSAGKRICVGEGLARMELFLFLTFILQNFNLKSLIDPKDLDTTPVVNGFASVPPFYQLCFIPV
Chain of Cytochrome P450 2E1 (P05181 whole entry): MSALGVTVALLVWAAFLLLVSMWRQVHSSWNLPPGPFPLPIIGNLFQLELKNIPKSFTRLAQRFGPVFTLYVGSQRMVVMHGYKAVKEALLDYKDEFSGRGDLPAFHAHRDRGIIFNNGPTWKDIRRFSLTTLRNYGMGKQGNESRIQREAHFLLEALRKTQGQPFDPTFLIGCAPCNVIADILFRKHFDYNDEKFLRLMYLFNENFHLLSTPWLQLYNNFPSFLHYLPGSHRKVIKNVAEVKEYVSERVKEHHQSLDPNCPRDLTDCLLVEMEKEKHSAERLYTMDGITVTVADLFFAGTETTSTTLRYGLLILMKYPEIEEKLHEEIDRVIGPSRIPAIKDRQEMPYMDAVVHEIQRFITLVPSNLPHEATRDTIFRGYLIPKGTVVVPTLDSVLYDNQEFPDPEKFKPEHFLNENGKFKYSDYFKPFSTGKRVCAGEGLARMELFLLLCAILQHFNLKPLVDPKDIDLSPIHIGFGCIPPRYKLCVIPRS

For CC(=O)O[C@H]1[C@H]2O[C@]23[C@@H]2CC[C@]4(O)C[C@@H](O)CC[C@]4(C)[C@H]2CC[C@]3(C)[C@H]1c1ccc(=O)oc1 [CINOBUFOTALIN], the Drug metabolism (Cytochrome P450 2E1) was under 0.01 pmol/min, the Drug metabolism (Liver microsome [1]) was “metabolite_detected” and the Drug metabolism (Cytochrome P450 2A6) was under 0.01 pmol/min. The Drug metabolism [2] was “metabolite_detected”, the Drug metabolism (Cytochrome P450 2B6) was under 0.01 pmol/min and the Drug metabolism (Cytochrome P450 1A2) was under 0.01 pmol/min. The Drug metabolism (Cytochrome P450 2D6) was under 0.01 pmol/min, the Drug metabolism (Liver microsome [3]) was “metabolite_detected” and the Drug metabolism (Cytochrome P450 2C19) was under 0.01 pmol/min. For the same compound, the IC50 [4] was 8620 nM and the Drug metabolism (Cytochrome P450 3A4) was 26.02 pmol/min.
For CC(=O)O[C@H]1[C@H]2O[C@]23[C@@H]2CC[C@@H]4C[C@@H](O)C[C@H](O)[C@]4(C)[C@H]2CC[C@]3(C)[C@H]1c1ccc(=O)oc1, the Drug metabolism (Cytochrome P450 2E1) was under 0.01 pmol/min, the Drug metabolism (Liver microsome [1]) was “metabolite_detected” and the Drug metabolism (Cytochrome P450 2A6) was under 0.01 pmol/min. The Drug metabolism [2] was “metabolite_detected”, the Drug metabolism (Cytochrome P450 2B6) was under 0.01 pmol/min and the Drug metabolism (Cytochrome P450 1A2) was under 0.01 pmol/min. The Drug metabolism (Cytochrome P450 2D6) was under 0.01 pmol/min, the Drug metabolism (Liver microsome [3]) was “metabolite_detected” and the Drug metabolism (Cytochrome P450 2C19) was under 0.01 pmol/min. It also gave an IC50 [4] of 370 nM and a Drug metabolism (Cytochrome P450 3A4) of 14.01 pmol/min.
Compound CC(=O)O[C@H]1[C@H]2O[C@]23[C@@H]2CC[C@@H]4C[C@@H](O)CC[C@]4(C)[C@H]2CC[C@]3(C)[C@H]1c1ccc(=O)oc1 [CINOBUFAGIN] has an IC50 [4] of 49 nM.
